According to ChEMBL document CHEMBL1121479, “Simple beta-lactam compounds derived from 6-aminopenicillanic acid” (1980):
≈ marks a conversion by molar mass, not a printed value.

Experiments:
Pseudomonas aeruginosa [1] = assay: Evaluated for the minimum inhibitory concentration (MIC) which inhibits the growth of Pseudomonas aeruginosa ATCC 9721.; format: functional
Procedure, shortened: (§1)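 Agar dilution on trypticase soy agar plates holding sample or standard at 0 to 200 μg/mL agar. Solutions were made and diluted in Me₂SO or water. Each plate was inoculated twice with every organism using a Steers replicator and incubated 18 h at 37 °C. MIC was taken as the lowest level that inhibited growth.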

Serratia marcescens [2] = assay: Evaluated for the minimum inhibitory concentration (MIC) which inhibits the growth of Serratia marcescens MIT B-43; format: functional; procedure, shortened: as §1
Staphylococcus aureus [3] = assay: Evaluated for the minimum inhibitory concentration (MIC) which inhibits the growth of Staphylococcus aureus ATCC 25923; format: functional; procedure, shortened: as §1
Klebsiella pneumoniae [4] = assay: Evaluated for the minimum inhibitory concentration (MIC) which inhibits the growth of Klebsiella pneumoniae ATCC 27736; format: functional; procedure, shortened: as §1
[5] = test system: Staphylococcus epidermidis; assay: Evaluated for the minimum inhibitory concentration (MIC) which inhibits the growth of Staphylococcus epidermidis ATCC 14990; format: functional; procedure, shortened: as §1
Proteus mirabilis [6] = assay: Evaluated for the minimum inhibitory concentration (MIC) which inhibits the growth of Proteus mirabilis MIT B-52; format: functional; procedure, shortened: as §1
Escherichia coli [7] = assay: Evaluated for the minimum inhibitory concentration (MIC) which inhibits the growth of Escherichia coli ATCC 25922; format: functional; procedure, shortened: as §1
Bacillus subtilis [8] = assay: Evaluated for the minimum inhibitory concentration (MIC) which inhibits the growth of Bacillus subtilis ATCC 6051; format: functional; procedure, shortened: as §1
Shigella sonnei [9] = assay: Evaluated for the minimum inhibitory concentration (MIC) which inhibits the growth of Shigella sonnei ATCC 11060; format: functional; procedure, shortened: as §1
Micrococcus luteus [10] = assay: Evaluated for the minimum inhibitory concentration (MIC) which inhibits the growth of Sarcina lutea ATCC 9341; format: functional; procedure, shortened: as §1
Streptococcus pyogenes [11] = assay: Evaluated for the minimum inhibitory concentration (MIC) which inhibits the growth of Streptococcus pyogenes ATCC 10389; format: functional; procedure, shortened: as §1
Enterobacter cloacae [12] = assay: Evaluated for the minimum inhibitory concentration (MIC) which inhibits the growth of Enterobacter cloacae ATCC 13047; format: functional; procedure, shortened: as §1
Proteus vulgaris [13] = assay: Evaluated for the minimum inhibitory concentration (MIC) which inhibits the growth of Proteus vulgaris ATCC 6380; format: functional; procedure, shortened: as §1
Salmonella typhimurium [14] = assay: Evaluated for the minimum inhibitory concentration (MIC) which inhibits the growth of; format: functional, salmonella typhimurium a; conditions: Salmonella enterica; procedure, shortened: as §1
Serratia marcescens [15] = assay: Evaluated for the minimum inhibitory concentration (MIC) which inhibits the growth of Serratia marcescens MIT B-43 (gram-negative); format: functional; procedure, shortened: as §1
Salmonella typhimurium [16] = assay: Evaluated for the minimum inhibitory concentration (MIC) which inhibits the growth of Salmonella Typhimurium ATCC 13311 (gram-negative); format: functional, Salmonella enterica subsp. enterica serovar Typhimurium; conditions: Salmonella enterica; procedure, shortened: as §1
Proteus vulgaris [17] = assay: Evaluated for the minimum inhibitory concentration (MIC) which inhibits the growth of Proteus vulgaris ATCC 6380 (gram-negative); format: functional; procedure, shortened: as §1
Pseudomonas aeruginosa [18] = assay: Evaluated for the minimum inhibitory concentration (MIC) which inhibits the growth of Pseudomonas aeruginosa ATCC 9721 (gram-negative); format: functional; procedure, shortened: as §1
Enterobacter cloacae [19] = assay: Evaluated for the minimum inhibitory concentration (MIC) which inhibits the growth of Enterobacter cloacae ATCC 13047 (gram-negative); format: functional; procedure, shortened: as §1
[20] = test system: Staphylococcus epidermidis; assay: Evaluated for the minimum inhibitory concentration (MIC) which inhibits the growth of Staphylococcus epidermidis ATCC 14990 (gram-positive); format: functional; procedure, shortened: as §1
Shigella sonnei [21] = assay: Evaluated for the minimum inhibitory concentration (MIC) which inhibits the growth of Shigella sonnei ATCC 11060 (gram-negative); format: functional; procedure, shortened: as §1
Escherichia coli [22] = assay: Evaluated for the minimum inhibitory concentration (MIC) which inhibits the growth of Escherichia coli ATCC 25922 (gram-negative); format: functional; procedure, shortened: as §1
Staphylococcus aureus [23] = assay: Evaluated for the minimum inhibitory concentration (MIC) which inhibits the growth of Staphylococcus aureus ATCC 25923 (gram-positive); format: functional; procedure, shortened: as §1
Micrococcus luteus [24] = assay: Evaluated for the minimum inhibitory concentration (MIC) which inhibits the growth of Sarcina lutea ATCC 9341 (gram-positive); format: functional; procedure, shortened: as §1
Klebsiella pneumoniae [25] = assay: Evaluated for the minimum inhibitory concentration (MIC) which inhibits the growth of Klebsiella pneumoniae ATCC 27736 (gram-negative); format: functional; procedure, shortened: as §1
Streptococcus pyogenes [26] = assay: Evaluated for the minimum inhibitory concentration (MIC) which inhibits the growth of Streptococcus pyogenes ATCC 10389 (gram-positive); format: functional; procedure, shortened: as §1
Proteus mirabilis [27] = assay: Evaluated for the minimum inhibitory concentration (MIC) which inhibits the growth of Proteus mirabilis MIT B-52 (gram-negative); format: functional; procedure, shortened: as §1
Bacillus subtilis [28] = assay: Evaluated for the minimum inhibitory concentration (MIC) which inhibits the growth of Bacillus subtilis ATCC 6051 (gram-positive); format: functional; procedure, shortened: as §1

Work on `CC(C)(CO)SC1CC(=O)N1` (stereo not drawn) yielded an MIC (Pseudomonas aeruginosa [1]) greater than 100 µg/mL, an MIC (Serratia marcescens [2]) greater than 100 µg/mL and an MIC (Staphylococcus aureus [3]) greater than 100 µg/mL. For the same molecule, the MIC (Klebsiella pneumoniae [4]) was greater than 100 µg/mL, the MIC [5] was greater than 100 µg/mL and the MIC (Proteus mirabilis [6]) was greater than 100 µg/mL. It also gave an MIC (Escherichia coli [7]) greater than 100 µg/mL, an MIC (Bacillus subtilis [8]) of 100 µg/mL (≈ 571 µM) and an MIC (Shigella sonnei [9]) greater than 100 µg/mL. The MIC (Micrococcus luteus [10]) was greater than 100 µg/mL, the MIC (Streptococcus pyogenes [11]) was greater than 100 µg/mL and the MIC (Enterobacter cloacae [12]) was greater than 100 µg/mL. The MIC (Proteus vulgaris [13]) was greater than 100 µg/mL and the MIC (Salmonella typhimurium [14]) was greater than 100 µg/mL.

Work on `CC1(C)SC2CC(=O)N2C1O` (stereo not drawn) yielded an MIC (Serratia marcescens [15]) greater than 100 µg/mL, an MIC (Salmonella typhimurium [16]) greater than 100 µg/mL and an MIC (Proteus vulgaris [17]) greater than 100 µg/mL. It also gave an MIC (Pseudomonas aeruginosa [18]) greater than 100 µg/mL, an MIC (Enterobacter cloacae [19]) greater than 100 µg/mL and an MIC [20] greater than 100 µg/mL. The MIC (Shigella sonnei [21]) was greater than 100 µg/mL, the MIC (Escherichia coli [22]) was greater than 100 µg/mL and the MIC (Staphylococcus aureus [23]) was greater than 100 µg/mL. For the same molecule, the MIC (Micrococcus luteus [24]) was greater than 100 µg/mL, the MIC (Klebsiella pneumoniae [25]) was greater than 100 µg/mL and the MIC (Streptococcus pyogenes [26]) was greater than 100 µg/mL. It also gave an MIC (Proteus mirabilis [27]) greater than 100 µg/mL and an MIC (Bacillus subtilis [28]) of 25 µg/mL (≈ 144 µM).
